Bioassay records: PubChem, Johns Hopkins Ion Channel Center
hERG protect = hERG rescue from dofetilide block, primary screen, cell-based, CHO-hERG, FluxOR thallium flux, dofetilide IC70. Voltage-gated inwardly rectifying potassium channel KCNH2 (Homo sapiens), Q12809. dofetilide IC70 present. activation (rescue from dofetilide block), less the hit threshold, % at 10 µM. 310,000 tested, 0.51% active. AID 1511, 2009;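 active = activation above the mean of controls blocked by dofetilide plus 5 SD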;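 also: thallium influx through hERG after potassium depolarization seen as dye fluorescence rise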
KCNK9 block = KCNK9 potassium channel inhibitors, primary screen, HEK293 cells, thallium flux; Potassium channel subfamily K member 9 (Homo sapiens), Q9NPC2; B-score at 10 µM; FluxOR thallium flux fluorescence; active compounds read low; 310,000 tested, 1.2% active;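 active = ratio B-score over 3 SD below the library mean, with starting fluorescence within 5 SD of its mean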;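 also: negative B-score means less thallium flux so channel inhibition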
Kir21 block = inhibitors of mouse Kir2.1 inward-rectifier potassium channel | Inward rectifier potassium channel 2 (Mus musculus), P35561 | B-score at 10 µM | 310,000 tested, 0.85% active | HEK293-Kir2.1, FluxOR thallium flux fluorescence; active compounds read low;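 active = fluorescence ratio B-score at or below minus 3 SD of library scores, with starting-brightness B-score within 2 SD, cut at about -4.2 in these data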;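 also: channel flux triggered by added potassium and thallium sulfate stimulus; B-score of peak minus minimum fluorescence over baseline after thallium stimulus; more negative B-score means stronger Kir2.1 block with less thallium influx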
KCNQ1 block = inhibitors of human KCNQ1 channel, primary screen, cell-based, thallium flux, high-throughput | Potassium voltage-gated channel subfamily KQT member 1 (Homo sapiens), P51787 | CHO-K1 KCNQ1, FluxOR thallium flux fluorescence; active compounds read high | B-score at 10 µM | 310,000 tested, 1.3% active | AID 2642, 2010;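 active = compounds whose thallium flux B-score, printed positive for inhibition, exceeds three library SD while starting fluorescence stays within three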;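 also: channel opened by potassium depolarization with thallium stimulus after 20 min compound exposure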
KCNQ1 act = potentiators or activators of KCNQ1 channel, primary screen, cell-based, thallium flux, high-throughput | Potassium voltage-gated channel subfamily KQT member 1 (Homo sapiens), P51787 | CHO-K1 KCNQ1, thallium flux FluxOR fluorescence; active compounds read high | B-score at 10 µM | 310,000 tested, 0.35% active;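 active = fluorescence ratio B-score, a plate-corrected score, at least three library SD, with initial intensity B-score within 5 SD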
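Assay system: stable KCNQ1 CHO-K1 line; medium: assay buffer, equal DMSO in all wells; timing: 90 min dye loading and 20 min compound exposure, both at room temperature; technique: kinetic FluxOR thallium fluorescence, 10-s 1-Hz baseline, 110-s post-stimulus read; read-out basis: B score of baseline-normalized fluorescence ratio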
KCNK3 inh = human KCNK3 channel inhibitors, primary screen, CHO cells, FluxOR thallium flux, B-score; 340,000 tested, 0.84% active; FluxOR fluorescence; active compounds read low; Potassium channel subfamily K member 3 (Homo sapiens), O14649; B-score at 10 µM; AID 602410, 2012;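 active = B-score under library mean minus 4 SD, starting fluorescence ratio at most library mean plus 5 SD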;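 also: more negative B-score means stronger inhibition of thallium flux through KCNK3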
Target sequence (O14649 whole entry, looked up): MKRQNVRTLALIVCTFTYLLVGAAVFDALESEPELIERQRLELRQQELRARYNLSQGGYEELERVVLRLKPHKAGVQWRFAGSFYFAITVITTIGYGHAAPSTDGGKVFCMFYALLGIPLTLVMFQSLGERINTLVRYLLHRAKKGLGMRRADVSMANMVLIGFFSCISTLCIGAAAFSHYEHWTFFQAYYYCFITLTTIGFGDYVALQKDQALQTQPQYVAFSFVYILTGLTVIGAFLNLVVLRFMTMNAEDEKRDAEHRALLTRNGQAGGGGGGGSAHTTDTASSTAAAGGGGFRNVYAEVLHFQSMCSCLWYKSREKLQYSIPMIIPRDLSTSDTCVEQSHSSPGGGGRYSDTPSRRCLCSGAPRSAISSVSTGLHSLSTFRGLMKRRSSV
Starred values were filed as active, the others as inactive; i = inactive; / = not tested or not shown. Compounds with a hit are over-represented: about 3.8% of the library has one in this group of screens.

SMILES | hERG protect | KCNK9 block | Kir21 block | KCNQ1 block | KCNQ1 act | KCNK3 inh
Cc1sc(NC(=O)C2CCCO2)c(C(N)=O)c1C (stereo not drawn) | -10 | i | 0.46 | i | i | i
COc1ccccc1OCC(=O)N1CCN(S(=O)(=O)c2ccc(Cl)cc2)CC1 | / | / | / | / | / | i
COc1ccc(CNC(=O)C(=O)NCCC2CCCCN2S(=O)(=O)c2cccs2)cc1 (stereo not drawn) | -17 | i | 0.54 | i | i | i
CCCCC(C(=O)OCC)C(N)Cc1ccc(F)cc1 (stereo not drawn) | -5 | i | -4.7* | i | i | i
Cc1ccc(S(=O)(=O)N(CC2CO2)c2cccc([N+](=O)[O-])c2)cc1 (stereo not drawn) | -7 | i | -4.9* | i | i | i
Cc1cc(C)n2nc(SCCCC(=O)c3ccc(F)cc3)nc2n1 | -17 | i | -0.39 | i | i | i
O=[N+]([O-])c1ccc(Nc2nc(NCCO)nc(N3CCCC3)n2)cc1 | -12 | i | 0.01 | i | i | i
COC(=O)C(CC(=O)c1ccccc1)CC(=O)c1ccccc1 | -4 | i | -0.12 | i | i | i
COc1ccc(CN2CCN(Cc3ccc(Br)cc3)CC2)c(OC)c1OC | 0 | i | -4.8* | i | i | i
CC(=O)c1ccc(NC(=O)Nc2ccncc2)cc1 | 4.8* | i | 0.84 | i | i | i
COc1ccc(S(=O)(=O)N2CCN(C(=O)CCNC(=O)c3ccccc3Cl)CC2)cc1 | / | / | / | / | / | i
COc1ccc(C/C(N)=N/OC(=O)CCc2ccccc2)cc1 | -1 | i | 0.33 | i | i | i
Cc1ccc(C(=O)Nc2nc3ccc(S(C)(=O)=O)cc3s2)o1 | 38* | i | -0.24 | i | i | i
COc1cccc(CC(=O)Nc2ccccc2C(=O)N2CCOCC2)c1 | 0 | i | 0 | i | i | i
COCCn1c(-c2ccc(Cl)cc2Cl)nc2c(c(=O)c3ccccc3n2C)c1=O | -8 | i | -0.49 | i | i | i
Cc1ccc(CNC(=O)C2CCCN(c3cnccn3)C2)cc1 (stereo not drawn) | -3 | i | -0.31 | i | i | i
COc1ccc(CNCc2ccc3ccccc3c2)c(OC)c1 | -7 | i | -8.5* | i | i | i
O=C(CC1Sc2ccccc2NC1=O)NNc1cc(Cl)ccc1Cl (stereo not drawn) | / | / | / | / | / | i
CN1CCN(NC(=O)c2cc(-c3ccccn3)nc3ccccc23)CC1 | -4 | i | 0.65 | i | i | i
Cc1ccc(C(=O)NCCC(=O)NCc2cc(=O)n(C)c(=O)n2C)cc1 | -6 | i | 1.2 | i | 8* | i
Cc1cc(C)c(C)c(S(=O)(=O)NCc2ccco2)c1C | -12 | i | -7.7* | i | i | /
c1ccc2nc(N3CCCC3)c(N3CCCCC3)nc2c1 | / | / | / | / | / | -10*
CC(C)N(Cc1ccccc1)C(=S)Nc1ccc(F)cc1 | 14* | i | -0.29 | i | i | i
COc1ccc(NC2CCCN(C(=O)CSc3ccccc3)C2)cc1 (stereo not drawn) | -7 | i | -3.2 | i | i | i
COc1ccccc1N(Cc1ccccc1)S(=O)(=O)c1cccc(C(=O)Nc2ccccn2)c1 | -11 | i | -0.59 | i | i | i
SMILES | hERG protect | KCNK9 block | Kir21 block | KCNQ1 block | KCNQ1 act | KCNK3 inh
CC(=O)CSc1ncnc2sc3c(c12)CCC(C)C3 (stereo not drawn) | 50* | i | 1.5 | i | 33* | i
Oc1ccccc1CNc1cccc2cccnc12 | -9 | -7.3* | -1.2 | i | i | i
Cc1ccc(CSCC(=O)N(C)CC(=O)Nc2ccccc2C(F)(F)F)cc1 | -18 | i | -1.1 | i | i | i
CCC(C)NC(=O)c1ccc(CSCc2ccccc2Cl)o1 (stereo not drawn) | 1 | -6.7* | 0.02 | i | i | i
O=C(Nc1ccc(Cl)cc1)Nc1nnc(SCc2ccccc2)s1 | -10 | i | 0.26 | 6* | i | i
COc1ccc(C(=O)CCc2ccccc2)c(O)c1 | -5 | i | 2 | i | i | i
CCNC(=S)N1CCn2cccc2C1c1ccc(F)cc1 (stereo not drawn) | -8 | -8* | -0.69 | i | i | i
O=C(CSc1nc(O)cc(=O)n1-c1ccc(Cl)c(Cl)c1)Nc1ccc(Cl)cc1Cl | -9 | i | -1.2 | i | i | i
CC1CCCCC1NC(=S)NC(=O)c1cccs1 (stereo not drawn) | 5.2* | i | 0.01 | i | 20* | i
COc1ccc(CN(C)C(=O)C2CCN(S(=O)(=O)c3cccs3)CC2)cc1F | / | / | / | / | / | i
O=S(=O)(c1ccccc1)N1CCCC1c1nc2ccccc2s1 (stereo not drawn) | -12 | i | -4.5* | i | i | i
O=S(=O)(c1cccc(Cl)c1Cl)N1CCCCC1 | -18 | i | -0.79 | i | i | i
Nc1nc(F)cc(NCc2ccccc2)n1 | -8 | i | 0.18 | i | i | i
COC(=O)[C@]1(Cc2ccccc2)N[C@H](c2ccc(-c3cc(C(C)=O)cs3)cc2)[C@@H]2C(=O)N(C)C(=O)[C@@H]21 | -4 | i | 0.33 | i | i | i
Cc1nn(C)cc1/C=N/NC(=S)Nc1ccc(Cl)cc1Cl | -6 | i | 0.54 | i | i | i
COC(=O)c1sc(-c2cccs2)cc1N | -3 | i | 0.36 | i | i | i
Cc1ccc(NC(=O)c2c(Cl)n(C)c3ccccc23)cc1 | -3 | -7.1* | 0.98 | i | i | i
Cc1ccc2c(c1)c1c(n2CC(O)CNC2CCCCC2)CCCC1 (stereo not drawn) | -17 | i | -7.9* | i | i | i
CCC(C)c1ccccc1NC(=O)CN1CCN(C/C=C/c2ccccc2)CC1 (stereo not drawn) | -14 | i | -4.5* | i | i | i
COc1cccc(CN(c2ccccc2C(=O)O)S(=O)(=O)c2ccc(C)cc2)c1 | / | / | / | / | / | i
CN1CCN(Cc2nc3c(c(=O)n(C)c(=O)n3C)n2CCCc2ccccc2)CC1 | -14 | i | -0.91 | i | i | i
CCCc1c(C)nc(N2CCN(c3cccc(OC)c3)CC2)[nH]c1=O | 5.9* | i | 0.29 | i | i | i
